ChEMBL document CHEMBL4680136, “Synthesis and antitumor activities investigation of a C-nucleoside analogue of ribavirin” (Eur J Med Chem, 2020)
pIC50: −log10 of the molar value. In brackets after ≈: the same amount, converted by molar mass.

Columns and labels:
[1] = test system: IGROV-1; assay: Antiproliferative activity against human IGROV-1 cells assessed as reduction in cell growth incubated for 7 days by trypan blue exclusion assay; type: functional, cell-based; conditions: IGROV-1, 168 h
Summary of the method: (§1)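 Ovarian lines grown in RPMI-1640 glutaMAX with 10% FBS, 5% CO2, 37°C. Cells seeded at 20 000 cells/well in 24-well plates and exposed to 0, 1, 10, 20, 30 or 50 μg/mL for 7 days. Viable cells were counted daily by trypan blue exclusion. At least three independent experiments in triplicate; mean ± standard deviation.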

[2] = test system: MDA-MB-435; assay: Antiproliferative activity against human MDA-MB-435 cells assessed as reduction in cell growth at 100 uM incubated for 72 hrs by MTT assay relative to control; type: functional
[3] = test system: Caco-2; assay: Antiproliferative activity against human CaCo-2 cells assessed as reduction in cell growth incubated for 72 hrs by MTT assay; type: functional, cell-based; conditions: Caco-2, 72 h
[4] = Toxicity in Swiss mouse assessed as death rate at 5 to 100 mg/kg, ip observed after 7 days; type: organism-based; conditions: in vivo, dose 5-100 mg/kg, time 7 day, read-out: Activity
Summary of the method: (§2)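 Male 6-week-old Swiss mice, acclimatized 5-7 days, randomized into seven groups of 3. Single intraperitoneal injection at 5, 10, 25, 50, 75 or 100 mg/kg; controls housed alike without injection. Mice were monitored over the first 24 h, then daily for 7 days, recording mortality and behaviour.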

[5] = test system: B16-F10; assay: Antiproliferative activity against mouse B16-F10 cells assessed as reduction in cell growth incubated for 72 hrs by MTT assay; type: functional, cell-based; conditions: B16-F10, 72 h
[6] = test system: B16-F10; assay: Antiproliferative activity against mouse B16-F10 cells assessed as reduction in cell growth at 100 uM incubated for 72 hrs by MTT assay relative to control; type: functional
[7] = Cytotoxicity against human MET5A cells assessed as effect on cell morphology at 20 ug/ml measured upto 7 days by laser scanning confocal microscopy; type: cell-based; conditions: 168 h, time <=7 day, dose 20 µg/ml
Summary of the method: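 Healthy mesothelial MeT-5A cells, treated or untreated, were followed over days 1, 3 and 7. Actin cytoskeleton was stained by immunofluorescence (green) and nuclei with DAPI. Morphology was examined by laser scanning confocal microscopy.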

[8] = test system: SK-OV-3; assay: Antiproliferative activity against human SK-OV-3 cells assessed as reduction in cell growth incubated for 4 days by trypan blue exclusion assay; type: functional, cell-based; conditions: SK-OV-3, 96 h; summary of the method: as §1
[9] = test system: Caco-2; assay: Antiproliferative activity against human CaCo-2 cells assessed as reduction in cell growth at 100 uM incubated for 72 hrs by MTT assay relative to control; type: functional
[10] = test system: Huh-7; assay: Antiproliferative activity against human HuH-7 cells assessed as reduction in cell growth incubated for 72 hrs by MTT assay; type: functional, cell-based; conditions: Huh-7, 72 h
[11] = Cytotoxicity against human MET5A cells assessed as effect on cell morphology at 50 ug/ml measured upto 7 days by laser scanning confocal microscopy; type: cell-based; conditions: 168 h, time <=7 day, dose 50 µg/ml
Summary of the method: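 MeT-5A mesothelial cells, untreated or treated up to 50 μg/mL, were stained for actin cytoskeleton by immunofluorescence with DAPI-counterstained nuclei. Morphology was examined by laser scanning confocal microscopy on days 1, 3 and 7.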

[12] = Toxicity in Swiss mouse assessed as effect on food consumption at 5 to 100 mg/kg, ip observed after 7 days; type: organism-based; conditions: in vivo, 168 h, dose 5-100 mg/kg, time 7 day
[13] = test system: MDA-MB-231; assay: Antiproliferative activity against human MDA-MB-231 cells assessed as reduction in cell growth at 100 uM incubated for 72 hrs by MTT assay relative to control; type: functional
[14] = test system: MDA-MB-231; assay: Antiproliferative activity against human MDA-MB-231 cells assessed as reduction in cell growth incubated for 72 hrs by MTT assay; type: functional, cell-based; conditions: MDA-MB-231, 72 h
[15] = Toxicity in Swiss mouse assessed as effect on behaviour at 5 to 100 mg/kg, ip observed after 7 days; type: organism-based; conditions: in vivo, 168 h, dose 5-100 mg/kg, time 7 day
Summary of the method: (§3)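 Male 6-week-old Swiss mice were acclimatized 5-7 days and randomised into seven groups of 3. Six groups got a single i.p. injection at 5, 10, 25, 50, 75 or 100 mg/kg; controls were uninjected. Mice were monitored over the first 24 h, then daily for 7 days, recording mortality and behaviour.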

[16] = Toxicity in Swiss mouse assessed as abnormal appearance at 5 to 100 mg/kg, ip observed after 24 hrs; type: organism-based; conditions: in vivo, dose 5-100 mg/kg
[17] = test system: C6; assay: Antiproliferative activity against rat C6 cells assessed as reduction in cell growth incubated for 72 hrs by MTT assay; type: functional, cell-based; conditions: C6, 72 h
[18] = Toxicity in Swiss mouse assessed as effect on body weight at 5 to 100 mg/kg, ip observed after 7 days; type: organism-based; conditions: in vivo, 168 h, dose 5-100 mg/kg, time 7 day
[19] = test system: SK-OV-3; assay: Antiproliferative activity against human SK-OV-3 cells assessed as reduction in cell growth incubated for 7 days by trypan blue exclusion assay; type: functional, cell-based; conditions: SK-OV-3, 168 h; summary of the method: as §1
[20] = test system: SK-OV-3; assay: Antiproliferative activity against human SK-OV-3 cells assessed as reduction in cell growth incubated for 3 days by trypan blue exclusion assay; type: functional, cell-based; conditions: SK-OV-3, 72 h; summary of the method: as §1
[21] = test system: IGROV-1; assay: Antiproliferative activity against human IGROV-1 cells assessed as reduction in cell growth incubated for 3 days by trypan blue exclusion assay; type: functional, cell-based; conditions: IGROV-1, 72 h; summary of the method: as §1
[22] = test system: Huh-7; assay: Antiproliferative activity against human HuH-7 cells assessed as reduction in cell growth at 100 uM incubated for 72 hrs by MTT assay relative to control; type: functional
[23] = test system: MDA-MB-435; assay: Antiproliferative activity against human MDA-MB-435 cells assessed as reduction in cell growth incubated for 72 hrs by MTT assay; type: functional, cell-based; conditions: MDA-MB-435, 72 h
[24] = test system: SNB-75; assay: Antiproliferative activity against human SNB-75 cells assessed as reduction in cell growth incubated for 72 hrs by MTT assay; type: functional, cell-based; conditions: SNB-75, 72 h
[25] = test system: C6; assay: Antiproliferative activity against rat C6 cells assessed as reduction in cell growth at 100 uM incubated for 72 hrs by MTT assay relative to control; type: functional
[26] = test system: DU-145; assay: Antiproliferative activity against human DU-145 cells assessed as reduction in cell growth incubated for 72 hrs by MTT assay; type: functional, cell-based; conditions: DU-145, 72 h
[27] = test system: SNB-75; assay: Antiproliferative activity against human SNB-75 cells assessed as reduction in cell growth at 100 uM incubated for 72 hrs by MTT assay relative to control; type: functional
[28] = Toxicity in Swiss mouse assessed as death rate at 5 to 100 mg/kg, ip observed after 24 hrs; type: organism-based; conditions: in vivo, dose 5-100 mg/kg, read-out: Activity; summary of the method: as §2
[29] = test system: IGROV-1; assay: Antiproliferative activity against human IGROV-1 cells assessed as reduction in cell growth incubated for 4 days by trypan blue exclusion assay; type: functional, cell-based; conditions: IGROV-1, 96 h; summary of the method: as §1
[30] = test system: A-431; assay: Antiproliferative activity against human A-431 cells assessed as reduction in cell growth at 100 uM incubated for 72 hrs by MTT assay relative to control; type: functional
[31] = test system: DU-145; assay: Antiproliferative activity against human DU-145 cells assessed as reduction in cell growth at 100 uM incubated for 72 hrs by MTT assay relative to control; type: functional
[32] = test system: A-431; assay: Antiproliferative activity against human A-431 cells assessed as reduction in cell growth incubated for 72 hrs by MTT assay; type: functional, cell-based; conditions: A-431, 72 h
[33] = Toxicity in Swiss mouse assessed as abnormal behavior at 5 to 100 mg/kg, ip observed after 24 hrs; type: organism-based; conditions: in vivo, dose 5-100 mg/kg; summary of the method: as §3
[34] = Toxicity in Swiss mouse assessed as systemic signs at 5 to 100 mg/kg, ip observed after 7 days; type: organism-based; conditions: in vivo, 168 h, dose 5-100 mg/kg, time 7 day

| SMILES | IC50 [1] | inhibition at 100 µM [2] | pIC50 [3] | pIC50 [5] | inhibition at 100 µM [6] | Activity [7] | IC50 [8] | inhibition at 100 µM [9] | pIC50 [10] | inhibition at 100 µM [13] | pIC50 [14] | pIC50 [17] | IC50 [19] | IC50 [20] | IC50 [21] | inhibition at 100 µM [22] | pIC50 [23] | pIC50 [24] | inhibition at 100 µM [25] | pIC50 [26] | other results |
| --- | --- | --- | --- | --- | --- | --- | --- | --- | --- | --- | --- | --- | --- | --- | --- | --- | --- | --- | --- | --- | --- |
| NC(=O)c1n[nH]nc1[C@@H]1O[C@H](CO)[C@@H](O)[C@H]1O | 23.8 µg/mL (≈ 97.5 µM) | 80% | 5.09 | 5.82 | 80% | Non-Toxic | 25.5 µg/mL (≈ 104 µM) | 90% | 4.65 | 80% | 5.02 | 5.67 | 19 µg/mL (≈ 77.8 µM) | 24.5 µg/mL (≈ 100 µM) | 23 µg/mL (≈ 94.2 µM) | 60% | 5.72 | 5.03 | 85% | 5.67 | mortality at 168 h [4]: 0%; Activity [11]: Non-Toxic; Activity [12]: Non-Toxic; Activity [15]: Non-Toxic; Activity [16]: Non-Toxic; Activity [18]: Non-Toxic; inhibition at 100 µM [27]: 70%; mortality at 24 h [28]: 0%; IC50 [29]: 22.8 µg/mL (≈ 93.4 µM); inhibition at 100 µM [30]: 80%; inhibition at 100 µM [31]: 85%; pIC50 [32]: 6.24; Activity [33]: Non-Toxic; Activity [34]: Non-Toxic |
| NC(=O)c1ncn([C@@H]2O[C@H](CO)[C@@H](O)[C@H]2O)n1 [RIBAVIRIN] | 16 µg/mL (≈ 65.5 µM) | 50% | 4.46 | 5.46 | 80% | Non-Toxic | 10 µg/mL (≈ 40.9 µM) | 60% | 4.27 | 40% | < 4.00 | 4.87 | 10 µg/mL (≈ 40.9 µM) | 9 µg/mL (≈ 36.9 µM) | 25 µg/mL (≈ 102 µM) | 60% | 4.42 | 4.73 | 75% | < 4.00 | inhibition at 100 µM [27]: 70%; IC50 [29]: 21 µg/mL (≈ 86 µM); inhibition at 100 µM [30]: 70%; inhibition at 100 µM [31]: 50%; pIC50 [32]: 5.50 |
